The list is not random: actives were taken first. Their share in the collection is about 1.6%.
NR2E3 ag-1: agonists of human nuclear receptor NR2E3 | Q9Y5X4 | GST-NR2E3/biotin-RetCOR TR-FRET, 1536-well | inhibition of corepressor binding, % at 4.78 µM | 320,000 compounds, 0.12% hits | AID 2300;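 active = percent inhibition above the cutoff of mean plus 3 SD of all tested compounds, set per screening campaign, cut at about 20% in these data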;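 note: 0% = DMSO wells and 100% = biotin wells as full block of FRET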
Target sequence (Q9Y5X4 whole entry, looked up): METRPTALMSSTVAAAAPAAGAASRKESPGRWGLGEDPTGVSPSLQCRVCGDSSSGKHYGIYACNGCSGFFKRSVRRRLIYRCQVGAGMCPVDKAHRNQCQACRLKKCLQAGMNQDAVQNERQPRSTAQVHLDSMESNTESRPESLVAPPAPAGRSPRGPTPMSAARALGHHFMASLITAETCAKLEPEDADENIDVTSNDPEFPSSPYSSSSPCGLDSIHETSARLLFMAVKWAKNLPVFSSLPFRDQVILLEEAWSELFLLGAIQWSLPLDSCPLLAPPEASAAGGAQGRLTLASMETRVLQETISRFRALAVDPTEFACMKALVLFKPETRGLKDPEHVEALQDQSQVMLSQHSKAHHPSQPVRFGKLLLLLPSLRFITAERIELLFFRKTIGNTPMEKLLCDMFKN
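Format: 1536-well format; test system: GST-NR2E3 and biotin-RetCOR proteins; read-out basis: percent inhibition of TR-FRET ratio; timing: 5 h incubation at 4 °C; detection: time-resolved FRET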
PG9 Ab binder: small molecules binding HIV-1 gp120 antibody PG9; TR-FRET gp120-PG9 antibody binding; inhibition, % at 6.7 µM; 360,000 compounds, 0.43% hits; in the data active = inhibition above about 8.5%
NR1D1 modulator: modulators of human Rev-erb alpha DNA binding; 370,000 compounds, 0.79% hits; P20393; Rev-erbα–FITC-DNA binding, fluorescence polarization, 90 min; activity, % at 10 µM; AID 1259318;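 active = activity above about 14%, limit read from the data; passing the limit was not always enough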;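 note: 0% = DMSO wells with 35 nM protein and 100% = DMSO wells with 750 nM protein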
PKA-R2B act: PKA-R2B complex activation. AID 504700. P22694+P31323. 340,000 compounds, 0.079% hits. PKA-R2B holoenzyme dissociation, Cy5-IP20 fluorescence polarization; R2B truncated from residue 108, S112A mutant; 0% DMSO only, 100% 113 µM cGMP. activation, % at 11.4 µM;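 active = activation above a cutoff set at the mean over all compounds plus 3 SD, cut at about 18% in these data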;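 note: higher means more holoenzyme dissociation and a rise in polarization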
NR2E3 ag-2: agonists of human NR2E3 nuclear receptor; Q9Y5X4; CHO-S Gal4-NCOR/VP16-NR2E3 two-hybrid, luciferase; inhibition of corepressor binding, % at 3.98 µM; 360,000 compounds, 0.35% hits; AID 602229;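 active = inhibition above the mean of all tested compounds plus 3 SD, cut at about 70% in these data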;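 note: 0% = DMSO with NR2E3 transfected cells and 100% = cells lacking NR2E3 construct; higher means lower luciferase signal from less NR2E3 corepressor binding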
PKA-R1A act: activators of PKA-R1A complex | P00514+P68181 | PKA-R1A dissociation, Cy5-IP20 fluorescence polarization; scaled: DMSO 0%, 113 µM cGMP 100% | activation, % at 11.4 µM | 340,000 compounds, 0.083% hits | AID 504707;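 active = percent activation above the mean of all tested compounds plus 3 SD, cut at about 19% in these data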;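 note: higher means more PKAc released from R1A so a rise in polarization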
NR1D1 mod conf: confirmation of modulators of human Rev-erb alpha DNA binding. activation, % at 25 µM. shares compounds with NR1D1 modulator. Rev-erb alpha FITC-DNA binding, fluorescence polarization, 90 min. 3,000 compounds, 61% hits;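 active = activation at or above a set limit, or at least 3 SD above the negative control mean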;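 note: 0% = 35 nM protein with DMSO and 100% = 750 nM protein high control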
RORg DNA counter: affects RORgamma DNA binding in a Rev-erb alpha counter-screen; shares compounds with NR1D1 modulator; purified RORgamma protein-FITC-DNA binding, fluorescence polarization; IC50, µM; 910 compounds, 8% hits; AID 1259320;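 active = Compounds whose fitted half-maximal concentration for disrupting protein-DNA binding is below 10 micromolar; the record names Rev-erb in its text, so the target is in doubt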
Starred values were filed as active, the others as inactive; i = inactive; x = not tested or not shown.

SMILES	NR2E3 ag-1	PG9 Ab binder	NR1D1 modulator	PKA-R2B act	NR2E3 ag-2	PKA-R1A act	NR1D1 mod conf	others
COC(=O)[C@]12C[C@H](CC(=O)N3CCSCC3)C(=O)N(Cc3ccc4c(c3)OCO4)C1=C[C@H](COCc1ccccc1)O[C@@H]2C	x	-1	2	x	x	x	x
CCN=C1NC(c2ccc(C(F)(F)F)cc2)C(C(=O)OC)=C(C)N1Cc1ccccc1C(F)(F)F (configuration not stated)	x	1	-6	x	x	x	x
CC(c1ccccc1)n1cc(C(=O)NCCCN2CCCC2)nn1 (configuration not stated)	x	x	-7	x	x	x	x
CC1(C)CC(=O)C=C(Nc2ccccc2NC(=O)c2ccc(F)cc2F)C1	x	x	3	x	x	x	x
COc1ccc2nc(SCc3cccnc3)c(C#N)cc2c1	3	-2	86*	-8	-49	-10	56*	RORg DNA counter=i
O=C(OCc1cn(Cc2ccc(F)cc2)nn1)N1CCOCC1	x	x	-5	x	x	x	x
CC(C)(C)c1ccc(-c2nnc(SCC(=O)c3ccc4ccccc4c3)n2-c2ccc(Cl)cc2)cc1	x	x	-1	x	x	x	x
O=C(c1cccs1)N1C(=O)c2cccc3cccc1c23	2	-1	51*	-6	-2	-23	42*	RORg DNA counter=>40
CC(=O)Nc1ccc(S(=O)(=O)Nc2ccc3c(c2)OCCO3)cc1	0	x	x	-4	-3	-2	x
Cc1ccc(C)c(C2NC(=O)c3ccccc3N2)c1 (configuration not stated)	-1	1	2	-7	-28	-5	x
CCCCN(CCCC)S(=O)(=O)c1ccc(NS(=O)(=O)c2ccc(NC(C)=O)cc2)cc1	0	x	1	4	-10	-1	x
NS(=O)(=O)c1ccc(CNC(=O)c2cc(-c3cccnc3)nc3ccc(Br)cc23)cc1	-1	8	43*	11	8	1	31*	RORg DNA counter=1.3*
CCOC(=O)CC(=O)CSc1nc(-c2ccc3c(c2)OCO3)cc(C(F)(F)F)c1C#N	1	x	110*	2	8	-3	84*	RORg DNA counter=>40
Cc1ccccc1NC(=O)CSc1nc(N)c(C#N)c(-c2cccs2)c1C#N	18	72*	126*	-3	16	-8	95*
O=C1c2cccc3c(N4CCCCC4)ccc(c23)C(=O)N1c1cccc(O)c1	4	-1	61*	5	-92	7	62*	RORg DNA counter=>40
O=C(CCCN1C(=O)/C(=C\c2ccccc2)SC1=S)Nc1cccc(C(=O)O)c1	1	-2	-2	7	-21	-8	x
COc1ccc(Cn2cc3c(-c4ccc(F)cc4)nnc-3c3cc(OC)c(OC)cc32)cc1	4	1	5	-9	18	-9	x
Cc1c(C(=O)Nc2ccncc2)sc2nc(-c3ccc(F)cc3)cn12	-76	-1	39*	0	4	-3	38*	RORg DNA counter=>40
COc1ccc(S[C@]2(C(=O)N3CCOCC3)CC(=O)N(C(=O)/C=C/c3ccccc3)[C@@H]2c2ccc(OC)cc2)cc1	x	x	-2	x	x	x	x
Cc1cc(C)c(C)c(S(=O)(=O)N2CCSCC2)c1C	2	-2	19*	15	-3	-1	14
Cc1ccc(NC(=O)N2CCC(N(C)CCC(C)C)CC2)cc1F	x	x	-4	x	x	x	x
Cc1ccc(Cc2c(-c3ccc(C#N)cc3)nc3ccc(Br)cn23)cc1	x	6	29*	0	-73	-3	6
CN(CC(=O)Nc1cccc(F)c1)C(=O)CN1C(=O)C2CC=CCC2C1=O (configuration not stated)	-4	1	-2	-9	7	-17	x
CCCNC(=O)C[C@H]1CC[C@H]2[C@@H](COc3ccc(NC(=O)Nc4ccccc4)cc3C(=O)N2C)O1	x	x	3	x	x	x	x
CC(=O)c1ccc(N2CCN(c3ccc4cc(S(=O)(=O)N5CCC(C)CC5)ccc4n3)CC2)cc1	-1	-1	35*	-7	-8	9	45*	RORg DNA counter=>40
SMILES	NR2E3 ag-1	PG9 Ab binder	NR1D1 modulator	PKA-R2B act	NR2E3 ag-2	PKA-R1A act	NR1D1 mod conf	others
COC(=O)c1ccc2c(=O)n(NC(C)=O)c(=S)[nH]c2c1	5	0	0	-13	6	-7	x
O=C(NC(CC1=CCCCC1)c1ccc2ccccc2c1)C(F)(F)F (configuration not stated)	x	1	2	x	x	x	x
CC1(C)C=C2C(=NN(c3ccccc3)C(N)=C2C#N)CO1	-1	-1	19*	2	4	4	11
CC(C)Oc1ccc(F)cc1-c1cc(C(=O)Nc2ccccc2)[nH]n1	x	-1	-6	x	-30	x	x
Cc1ccc(-n2nc(C)c3c(-c4cccs4)c(C#N)c(N)nc32)cc1	2	0	60*	2	-51	-11	30*
COc1ccc(Cl)cc1NC(=O)c1cnc2sccn2c1=O	6	1	33*	2	-33	3	32*
COc1cccc(CNc2nc3nc(C)cc(=O)n3[nH]2)c1	-2	1	3	13	8	5	x
COc1cc(SC)ccc1C(=O)Nc1ccc(S(=O)(=O)N2CCCC2)cc1	3	2	57*	1	-5	-2	30*
COc1ccccc1N1N=C(C(=O)c2ccccc2)C2C(=O)N(c3ccc(Br)cc3)C(=O)C21 (configuration not stated)	0	0	29*	x	11	x	31*	RORg DNA counter=>40
Cc1onc(-c2ccccc2)c1C(=O)Nc1cc(C(F)(F)F)ccc1N1CCOCC1	0	2	22*	-7	-32	-11	33*
CC(C)(S)C(=O)N[C@@H](CS)C(=O)O	x	x	8	x	x	x	x
